# The list is not random: actives were taken first. Their share in the collection is about 2.2%.
# GLD-1 RNA inh – GLD-1-TGE RNA interaction inhibition (C. elegans) | Q17339 | purified GLD-1 + fluorescein TGE RNA, fluorescence polarization | inhibition, % at 5.96 µM | hit rate 0.44% among 320,000;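 active = percent inhibition above a per-plate cutoff, the plate mean of test compounds plus 3 SD, cut at about 30% in these data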;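 note: 0% = DMSO wells with GLD-1 and probe and 100% = wells lacking GLD-1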
# VIM-2 inhibitor – blocks Pseudomonas aeruginosa VIM-2 metallo-beta-lactamase; purified VIM-2, nitrocefin hydrolysis, epi-absorbance fluorescence; inhibition, % at 5.6 µM; hit rate 0.89% among 290,000; AID 1527;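 active = inhibition above the mean of all tested compounds plus 3 SD, cutoff set per screening run, cut at about 7.5% in these data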;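 note: red hydrolysis product quenches plate fluorescence so inhibitors raise well fluorescence; 0% = enzyme with DMSO and 100% = DMSO without enzyme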
# IMP-1 inhibitor – blocks Pseudomonas aeruginosa IMP-1 metallo-beta-lactamase; purified IMP-1, nitrocefin hydrolysis, epi-absorbance fluorescence; inhibition, % at 5.6 µM; hit rate 0.45% among 290,000; AID 1556;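 active = inhibition above the mean plus 3 SD of all compounds in the same screening run, cut at about 4.5% in these data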;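 note: 0% = IMP-1 with DMSO and 100% = DMSO wells lacking enzyme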
#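 System: Purified recombinant IMP-1 metallo-beta-lactamase enzyme | Measured by: Fluorescence quenching readout, ex 480/em 530 nm | Replication: Singlicate | Incubation: 15 min preincubation plus 25 min reaction at 25 °C | Evaluation: Percent inhibition from optical density relative to buffer-blank wells | Benchmarks: DMSO with and without IMP-1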
# Bcl-xL primary – inhibitors of human Bcl-xL. Q07817. GST-Bcl-xL / FITC-Bim BH3 peptide fluorescence polarization. inhibition, % at 10.9 µM. hit rate 0.7% among 320,000. AID 2129;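 active = inhibition above the mean of all tested compounds plus 3 SD, cutoff set per campaign, cut at about 30% in these data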;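 note: 0% = DMSO wells and 100% = unlabeled Bim-BH3 peptide competitor; inhibitors lower millipolarization by displacing the labeled peptide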
# MEX-5 binding – C. elegans MEX-5 TCR-2 RNA binding activity; Q9XUB2; MEX-5/FITC-TCR2 RNA binding, fluorescence polarization; active compounds read low; activity score (negative = inhibition of binding), % at 10 µM; hit rate 0.38% among 300,000; AID 1832;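 active = inhibition past about -25% in most replicates, and total fluorescence under double the plate's negative control median, limit read from the data; inconclusive = replicates evenly split on the limit, or fluorescence at least double controls; inactive = too little inhibition in most replicates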;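 note: 0% = DMSO and -100% = 5 µM competing unlabeled TCR2 RNA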
# Target sequence (Q9XUB2 whole entry, looked up): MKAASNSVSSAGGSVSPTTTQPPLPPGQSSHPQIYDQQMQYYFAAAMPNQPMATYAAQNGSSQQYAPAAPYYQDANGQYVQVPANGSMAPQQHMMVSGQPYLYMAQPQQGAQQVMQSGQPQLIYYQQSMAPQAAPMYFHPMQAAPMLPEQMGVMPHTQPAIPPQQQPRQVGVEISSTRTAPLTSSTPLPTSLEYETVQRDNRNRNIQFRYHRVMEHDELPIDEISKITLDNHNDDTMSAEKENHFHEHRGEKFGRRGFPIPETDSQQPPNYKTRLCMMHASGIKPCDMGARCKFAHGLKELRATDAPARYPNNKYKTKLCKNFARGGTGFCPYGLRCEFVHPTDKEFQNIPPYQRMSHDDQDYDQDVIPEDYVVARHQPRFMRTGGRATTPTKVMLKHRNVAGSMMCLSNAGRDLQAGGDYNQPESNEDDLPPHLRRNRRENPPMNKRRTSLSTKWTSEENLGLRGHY
# EBV gp42 inh – EBV gp42 inhibition | Q1HVG2 | Fluorescence polarization binding assay, mP read-out | inhibition, % (tested at 21.74 µM) | hit rate 0.42% among 220,000; in the data active = inhibition above about 50%
# * = called active by the depositor; ? = inconclusive; / = not tested or not shown; + = active, no number.
SMILES,GLD-1 RNA inh,VIM-2 inhibitor,IMP-1 inhibitor,Bcl-xL primary,MEX-5 binding,EBV gp42 inh
Nc1c(S(=O)(=O)c2ccccc2)c2nc3ccccc3nc2n1Cc1ccco1,47*,0,1,23,2,62*
O=C(COc1ccc2c3c(c(=O)oc2c1)CCCC3)NCCN1CCOCC1,0,12*,-2,-2,0,/
Cc1ccc(/C=C/C(=O)Nc2cc(=O)n(C)c(=O)n2C)o1,27,-2,-3,33*,-15,-5
Cc1nn2cc(-c3ccc(-c4ccccc4)cc3)nc2s1,-1,1,1,-2,-1,-2
O=c1[nH]cc(N=Cc2cc([N+](=O)[O-])ccc2O)c(=O)[nH]1,-3,-2,-1,7,-11,/
O=C(O)C1Nc2c(Cl)cc(Cl)c(Cl)c2C2C=CCC12 (stereo not drawn),14,3,3,65*,-2,/
COc1ccc(Cl)cc1Nc1nc(-c2sc(NC(=O)CC(C)C)nc2C)cs1,1,0,6.8*,-3,4,-13
O=C(Nc1ccccc1)Nc1n[nH]c2nnc(-c3ccccc3)c(-c3ccccc3)c12,8,0,21*,4,1,/
Cc1ccc(NS(=O)(=O)c2ccc(C(=O)N3CCCC(C(F)(F)F)C3)cc2)cc1 (stereo not drawn),-7,/,/,5,-2,/
CCN(CC)C(=O)CSc1nnc2nnc3cc(Cl)ccc3n12,123*,1,0,93*,-32*,67*
COc1ccc(C=Nc2cccnc2N)cc1,64*,1,-2,46*,1,/
N#C/C(=C\c1cccc([N+](=O)[O-])c1)C(=O)NCC1CCCO1 (stereo not drawn),15,-4,-4,61*,-5,-17
Cc1cc(=O)oc2cc(NC(=O)CC3(CC(=O)O)CCCC3)ccc12,5,-2,-2,4,-1,-7
Cc1cc(Cl)ccc1OCC(=O)N/N=C/c1ccncc1,-1,0,-2,6,0,/
C=CCn1c(SCC(C)=O)nc2scc(-c3ccco3)c2c1=O,5,4,16*,15,2,/
COc1cccc(/C=C2\SC(=S)N(CCC(=O)Nc3ccc(O)cc3)C2=O)c1,0,-1,-2,10,-3,/
Cn1c2ccc(Br)cc2c2nnc(SCC(=O)O)nc21,0,9.8*,2,2,-3,/
COCCCNC(=S)Nc1ccc(S(=O)(=O)Nc2cc(OC)nc(OC)n2)cc1,0,-3,-4,5,-1,/
COc1ccc(/C=C2\SC(=S)N(CCC(=O)NC3C=CS(=O)(=O)C3)C2=O)cc1 (stereo not drawn),2,-4,12*,3,2,/
O=C(CSc1nc(-c2ccccc2)nc2c1Cc1ccccc1O2)Nc1ccc(C(=O)O)cc1,/,0,-2,/,/,87*
COc1c(C)cc(Br)cc1C(=O)Nc1ccc(S(N)(=O)=O)cc1,5,-2,-2,-1,-3,-10
NC(=O)/C(=C/c1ccco1)NC(=O)c1ccc(Br)o1,24,3,0,39*,-14,/
O=C(O)c1ccccc1OCc1ccccc1Br,2,9.1*,1,2,-1,-8
CC(C)CC(=O)Nc1ccc(C(=O)CN2C(=O)NC3(CCOc4ccccc43)C2=O)cc1 (stereo not drawn),2,/,/,-2,-3,/
C[C@H](CO)N1C[C@H](C)[C@@H](CN(C)S(C)(=O)=O)Oc2ccc(NC(=O)Nc3ccccc3)cc2C1=O,6,/,/,/,/,/
SMILES,GLD-1 RNA inh,VIM-2 inhibitor,IMP-1 inhibitor,Bcl-xL primary,MEX-5 binding,EBV gp42 inh
CC(C)(C)OC(=O)N1CCC(C(=O)NCC2CCCO2)CC1 (stereo not drawn),3,0,-3,4,-2,/
O=c1oc(-c2ccc(O)c(O)c2)cc2cccc(O)c12,1,/,/,/,/,/
NC(=O)Cn1c(=O)n(Cc2ccco2)c(=O)c2c3c(sc21)CCCCC3,6,-2,1,34*,1,18
Cc1ccccc1C(=O)Nc1cccc(-c2ccc3nncn3n2)c1,-4,1,-2,1,0,3
Brc1ccc(C2=CC(c3cccs3)n3ncnc3N2)cc1 (stereo not drawn),151*,-1,-2,168*,-51*,161*
COC(=O)c1[nH]c2ccccc2c1NC(=O)CN1CCN(c2cccc(OC)c2)C(C)C1 (stereo not drawn),2,-2,5.8*,-4,0,-5
Cc1ccc(NC(=S)N=Nc2c(O)[nH]c3ccccc23)cc1,0,-4,-3,2,1,-3
CCC(=O)NCCn1c(C)cc2ccccc21,25,-2,-3,19,-1,-1
COc1ccc(-c2nc3ccccn3c2Cl)cc1,4,-2,-2,2,3,/
Cc1cc(C)n2c(Br)c(CSc3nc4ccccc4o3)nc2n1,4,9.9*,2,5,0,-10
CC(C)(C)N1C(=O)c2ccc(C(=O)O)cc2C1=O,-7,-2,-1,-2,3,-1
CC(C)N=c1cc2n(-c3ccc(Cl)cc3)c3ccccc3nc-2cc1Nc1ccc(Cl)cc1,29,/,/,78*,0,/
COc1ccc(C(=O)Nc2ccccc2C(=O)N2CCOCC2)cc1,-9,-1,-2,-3,-3,/
Cc1cnnc2c1-c1no[n+]([O-])c1CC2,5,-2,-4,-3,-4,-17
CC(C)(C)C(=O)c1sc2nc(-c3cccs3)cc(C(F)(F)F)c2c1N,-28,-3,-4,20,-74*,9
Cc1ccc(N=C2NC(=O)/C(=C/c3cn(C)c4ccccc34)S2)cc1C,-80,-1,-2,-67,/,82*
CC1(C(=O)N2CCN(c3ccc([N+](=O)[O-])cc3)CC2)CC1(Cl)Cl (stereo not drawn),64*,-1,-2,7,1,/
COc1ccccc1CCC(=O)OCC(=O)Nc1ccc2[nH]c(=O)[nH]c2c1,1,/,/,2,0,/
COc1cc(SC)ccc1C(=O)NNC(=O)c1cc(C)oc1C,6,/,/,4,1,/
Cc1oc(-c2ccc(-c3ccccc3)cc2)nc1CN(CCO)C(C)C,4,0,0,2,2,/
COCCCNC(=S)NNC(=O)c1csc(C)n1,-6,-2,8.7*,0,-18,2
O=C(NN1C(=O)c2ccccc2NC1c1ccco1)c1ccc([N+](=O)[O-])cc1 (stereo not drawn),2,0,-2,4,0,-8
O=C(CSC(=S)N1CCOCC1)c1cc2ccccc2oc1=O,0,-1,-1,4,-4,/
Cn1c(=O)c(N)c2c3c(c(Br)ccc31)C(=O)c1ccccc1-2,+,8.4*,0,+,-39*,171*
O=C(COC(=O)CCN1C(=O)/C(=C\C=C\c2ccccc2)SC1=S)Nc1cc(F)ccc1F,-12,-2,7.9*,-9,-1,-12
